The source of these data is ChEMBL document CHEMBL3112564, “Identification of clinically viable quinolinol inhibitors of botulinum neurotoxin A light chain” (J Med Chem, 2014).

≈ marks a conversion by molar mass, not a printed value.

Series [1] can be described thus: Aqueous solubility of the compound at pH 1 after 24 hrs by shake flask method. Type of series: physicochemical. An outline of the steps: (§1)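 Miniaturized shake-flask method: analyte at 1.0 mM in aqueous solution at pH 1.0 or 6.8, shaken gently (600 rpm) in a syringeless filter at room temperature for 24 h. Filtrate was collected after a further 30 min, diluted in 50:50 MeCN/water with 0.1% formic acid, and analysed by LC–MS/MS. Calibration range was 0.05–12.5 μM at pH 6.8 and 5.0–25000 μM at pH 1.0.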

A short description of series [2]: Aqueous solubility of the compound at pH 6.8 after 24 hrs by shake flask method. Type of series: physicochemical. The settings on record: buffer, pH 6.8, 24 h. An outline of the steps:
as §1

For series [3], the system named is Plasma. The experiment in a line: Metabolic stability in Sprague-Dawley rat plasma assessed as compound remaining at 1 uM measured at 3 hrs by LC-MS/MS analysis. The class given is ADME, cell-free. In a few lines: (§2)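 Compound at 1.0 μM was incubated in plasma at 37 °C and sampled at 0, 1, 3, 5 and 24 h. Proteins were precipitated with cold acetonitrile containing internal standard, and samples were analysed by LC–MS/MS for percent remaining. Half-life came from regression analysis.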

The subject of series [4] is Plasma. The experiment in a line: Half life in Sprague-Dawley rat plasma at 1 uM by LC-MS/MS analysis. Type of series: ADME, cell-free. In a few lines:
as §2

The subject of series [5] is Liver microsome. The experiment in a line: Half life in Sprague-Dawley rat liver microsomes at 1 uM by reversed phase LC/MS analysis. The class given is ADME. An outline of the steps: (§3)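 Liver microsomes were from humans (pooled from 10 male donors) or male Sprague–Dawley rats aged 8–10 weeks. Incubations used 0.125 mg/mL total protein and 1.0 μM drug at 37 °C, sampled at 0, 5, 15, 30 and 60 min. Parent-to-product transitions were read by reversed-phase LC with triple quadrupole MS, and % remaining was taken relative to time zero. t1/2 = −ln(2)/k, with k from log–linear regression.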

Series [6] has as its system Liver microsome. In words: Drug metabolism in Sprague-Dawley rat liver microsomes assessed as metabolic rate at 1 uM by reversed phase LC/MS analysis. Type of series: ADME. In a few lines:
as §3
In general terms: Liver microsomes are vesicles of endoplasmic reticulum, rich in cytochrome P450 enzymes.

The subject of series [7] is Plasma. In words: Half life in human plasma at 1 uM by LC-MS/MS analysis. Type of series: ADME, cell-free. An outline of the steps:
as §2

For series [8], the system named is Liver microsome. In words: Half life in human liver microsomes at 1 uM by reversed phase LC/MS analysis. Type of series: ADME. An outline of the steps: as §3
The test system of series [9] is Liver microsome. The experiment in a line: Drug metabolism in human liver microsomes assessed as metabolic rate at 1 uM by reversed phase LC/MS analysis. Type of series: ADME. In a few lines:
as §3

The target of series [10] is Botulinum neurotoxin type A (Clostridium botulinum, UniProt P0DPI0).
Chain of Botulinum neurotoxin type A (P0DPI0 2-448 limits assumed): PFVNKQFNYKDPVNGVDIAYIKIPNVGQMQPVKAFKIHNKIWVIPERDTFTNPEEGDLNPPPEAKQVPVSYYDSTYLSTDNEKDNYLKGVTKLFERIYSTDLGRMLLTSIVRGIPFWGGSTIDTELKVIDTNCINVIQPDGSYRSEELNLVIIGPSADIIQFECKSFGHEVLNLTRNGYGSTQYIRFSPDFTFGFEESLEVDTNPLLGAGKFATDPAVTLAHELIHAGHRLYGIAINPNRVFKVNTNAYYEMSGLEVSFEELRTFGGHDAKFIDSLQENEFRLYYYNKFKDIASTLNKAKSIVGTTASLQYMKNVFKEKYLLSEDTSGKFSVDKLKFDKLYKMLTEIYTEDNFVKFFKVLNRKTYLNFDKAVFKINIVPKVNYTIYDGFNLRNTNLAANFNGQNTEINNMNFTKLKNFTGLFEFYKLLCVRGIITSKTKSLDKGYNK
The subject of series [11] is Plasma. In words: Metabolic stability in human plasma assessed as compound remaining at 1 uM measured at 3 hrs by LC-MS/MS analysis. The class given is ADME, cell-free. In a few lines: as §2
The next series has as its system Serum. In words: Drug uptake in serum of alzheimer patient at 250 to 750 mg, po. The class given is ADME, cell-free. The settings on record: human, read-out: Drug uptake.
The species entered for a further series is Homo sapiens. The experiment in a line: Half life in human. The class given is ADME, organism-based. As to conditions: in vivo.

Molecule `Oc1c(C(Nc2ccccn2)c2ccccc2)ccc2cccnc12` (stereo not drawn) showed a thermodynamic solubility at 24 h in [1] of 1170 µM (≈ 384 µg/mL). The same molecule showed a solubility in series [2] of 0.078 µM (≈ 0.0255 µg/mL). In addition, in the series with Plasma [3], the Stability was found to be 67.3%. Moreover, the t1/2 stood at 13.5 h in the series with Plasma [4], 0.143 h in the series on Liver microsome [5], 11.4 h in the series with Plasma [7] and 0.493 h with Liver microsome [8]. In addition, the Drug metabolism in the series on Liver microsome [6] is 0.637 µM/min/mg; with Liver microsome [9], 0.186 µM/min/mg. 2.2 µM corresponded to half-maximal inhibition in series [10] (IC50).

Take `Cc1ccnc(NC(c2ccc([N+](=O)[O-])cc2)c2ccc3ccc(C)nc3c2O)c1` (stereo not drawn): the thermodynamic solubility at 24 h in series [1] is 997 µM (≈ 399 µg/mL). Also, the Stability in the series on Plasma [3] turned out to be 98.5%; with Plasma [11], 92.2%. The t1/2 in the series with Plasma [4] is 109 h; with Liver microsome [5], 0.338 h; in the series on Plasma [7], 42 h; in the series on Liver microsome [8] it was 1.93 h. The Drug metabolism with Liver microsome [6] amounted to 0.271 µM/min/mg; in the series on Liver microsome [9], 0.047 µM/min/mg. Further, in series [10], the IC50 was found to be 1 µM.

`Cc1ccnc(NC(c2ccc([N+](=O)[O-])cc2)c2ccc3cccnc3c2O)c1` (stereo not drawn) yielded a solubility (thermodynamic) at 24 h in [1] of 1050 µM (≈ 405 µg/mL). In addition, the Stability with Plasma [3] is listed as 100%; in the series on Plasma [11], 90.9%. Besides, the t1/2 came to 51.1 h with Plasma [4], 0.703 h with Liver microsome [5], 24.4 h in the series with Plasma [7] and 0.425 h in the series on Liver microsome [8]. The Drug metabolism is 0.13 µM/min/mg in the series on Liver microsome [6] and 0.215 µM/min/mg in the series on Liver microsome [9]. In addition, in series [10], the IC50 is 4.3 µM.

In [1], `Oc1c(Cl)cc(Cl)c2cccnc12` [CHLOROXINE] showed a thermodynamic solubility at 24 h of 326 µM (≈ 69.8 µg/mL). Moreover, the solubility in [2] was determined as 0.532 µM (≈ 0.114 µg/mL). In addition, the Stability with Plasma [3] and with Plasma [11] was 100% throughout. Moreover, the t1/2 came to 67.7 h in the series with Plasma [4], 0.917 h in the series on Liver microsome [5], 18.6 h in the series on Plasma [7] and 0.815 h with Liver microsome [8]. Also, the Drug metabolism in the series on Liver microsome [6] turned out to be 0.1 µM/min/mg; in the series on Liver microsome [9], 0.112 µM/min/mg. Moreover, the half-maximal inhibitory concentration (IC50) in series [10] was 11.5 µM.

Take `Cc1ccc2c(Cl)cc(Cl)c(O)c2n1` [CHLORQUINALDOL]: the thermodynamic solubility at 24 h in series [1] worked out at 1100 µM (≈ 250 µg/mL). In addition, the Stability in the series with Plasma [3] is on record as 96.9%; with Plasma [11], 92.2%. For the same molecule, the t1/2 turned out to be 115 h in the series on Plasma [4], 0.643 h in the series with Liver microsome [5], 24.5 h in the series on Plasma [7] and 0.48 h with Liver microsome [8]. Further, the Drug metabolism was 0.142 µM/min/mg in the series with Liver microsome [6] and 0.19 µM/min/mg with Liver microsome [9]. In addition, 10.1 µM corresponded to half-maximal inhibition in series [10] (IC50).

On to `Oc1c(I)cc(Cl)c2cccnc12` [CLIOQUINOL], for which the thermodynamic solubility at 24 h in series [1] is 38.1 µM (≈ 11.6 µg/mL). In addition, in the series on Serum, the concentration stood at 13 µM. For the same molecule, the Stability in the series with Plasma [3] is listed as 83.9%; in the series with Plasma [11] it was 100%. The t1/2 was 136 h with Plasma [4]; 1.28 h in the series with Liver microsome [5]; 42.4 h in the series with Plasma [7]; 1.06 h in the series with Liver microsome [8]; 11 h in the series filed under Homo sapiens. The Drug metabolism in the series with Liver microsome [6] stood at 0.071 µM/min/mg; in the series on Liver microsome [9] it was 0.086 µM/min/mg. Moreover, in series [10], it took 20.3 µM to reach half-maximal inhibition (IC50).

Usually solubility (thermodynamic) stands for the concentration in solution at equilibrium with solid. By solubility is commonly meant the concentration that dissolves in the medium under given conditions. Broadly, the IC50 is the concentration that gives 50% inhibition. A lower IC50 goes with inhibition by little substance.
